The source made the active and inactive calls. The rule behind the calls is not given here.
Columns and labels:
Murine hepatitis virus [1] = assay: Antiviral activity against murine hepatitis virus-A59 infected in BALB/c mouse assessed as reduction in IL-6 production in liver at 10 to 100 mg/kg, po administered once daily one hour post infection and measured after 3 days by ELISA analysis; type: functional, organism-based; conditions: dose 10-100 mg/kg, time 3.0 day
In short: (§1)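 MHV-A59 was inoculated intranasally into male BALB/c mice (30 μL, TCID50 = 10−7.125/100 μL), with oral dosing once daily from 1 hpi for four days. At 3 dpi, 0.1 g lung or liver from 4 mice per group was homogenized in 0.9 mL water at 4 °C and centrifuged. Supernatant IFN-β was read by ELISA; TNF-α, IFN-γ, IL-1β, IL-6 and CXCL10 by multi-analyte kit, with OD 450 nm against standards.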

Murine hepatitis virus [2] = assay: Antiviral activity against murine hepatitis virus-A59 infected in BALB/c mouse assessed as remission of fulminant hepatitis in liver at 200 mg/kg, po administered once daily one hour post infection and measured after 3 days by H&E staining based analysis; type: functional, organism-based; conditions: time 3.0 day
In short: (§2)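 In male BALB/c mice (3–4 weeks), MHV-A59 was given intranasally (30 μL, TCID50 = 10−7.125/100 μL). Oral dosing once daily in a Cremophor EL/PBS/DMSO vehicle began at 1 hpi and lasted four days. At 3 dpi, lungs and livers from 4 mice per group were fixed in zinc formalin and paraffin-embedded. Sections of about 4 μm were stained with H&E and examined at 200× and 400×.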

[3] = Drug distribution in BALB/c mouse lung assessed as hydrolyzed ibuprofen metabolite at 200 mg/kg, po administered as single dose and measured after 1 hrs by LC-MS/MS analysis; type: ADME, organism-based; conditions: in vivo
Murine hepatitis virus [4] = assay: Antiviral activity against murine hepatitis virus-A59 infected in BALB/c mouse assessed as remission of hemorrhage in liver at 200 mg/kg, po administered once daily one hour post infection and measured after 3 days by H&E staining based analysis; type: functional, organism-based; conditions: time 3.0 day; in short: as §2
[5] = Drug distribution in BALB/c mouse liver assessed as hydrolyzed GS-441524 metabolite at 200 mg/kg, po administered as single dose and measured after 1 hrs by LC-MS/MS analysis; type: ADME, organism-based; conditions: in vivo
[6] = Drug distribution in BALB/c mouse kidney assessed as hydrolyzed GS-441524 metabolite at 200 mg/kg, po administered as single dose and measured after 1 hrs by LC-MS/MS analysis; type: ADME, organism-based; conditions: in vivo
[7] = Drug distribution in BALB/c mouse plasma assessed as hydrolyzed GS-441524 metabolite at 200 mg/kg, po administered as single dose and measured after 1 hrs by LC-MS/MS analysis; type: ADME, organism-based; conditions: in vivo
Murine hepatitis virus [8] = assay: Antiviral activity against murine hepatitis virus-A59 infected in BALB/c mouse assessed as reduction in IFN-beta production in lungs at 200 mg/kg, po administered once daily one hour post infection and measured after 3 days by ELISA analysis; type: functional, organism-based; conditions: time 3.0 day; in short: as §1

CC(C)Cc1ccc(C(C)C(=O)OC[C@H]2O[C@@](C#N)(c3ccc4c(N)ncnn34)[C@H](O)[C@@H]2O)cc1 (stereo partly drawn)
Activity (Murine hepatitis virus [1]): Active
Activity (Murine hepatitis virus [2]): Active
Drug uptake [3]: Active
Activity (Murine hepatitis virus [4]): Active
Drug uptake [5]: Active
Drug uptake [6]: Active
Drug uptake [7]: Active
Activity (Murine hepatitis virus [8]): Active

Source: ChEMBL document CHEMBL5346886 (Eur J Med Chem, 2023)
